Converted amounts (≈) assume the structure as drawn.
Tests used:
[1] = (§1) Cytotoxicity against human HeLa cells assessed as growth inhibition after 72 hrs by MTT assay; format: cell-based; settings: HeLa cells
[2] = test system: HeLa; test: as §1; format: cell-based; settings: hela, 72 h
[3] = test system: Mycobacterium tuberculosis; test: Antitubercular activity against dormant Mycobacterium tuberculosis H37Ra ATCC 25177 after 12 days by XTT reduction menadione assay; format: functional; settings: H37Ra ATCC 25177, 288 h
Summary of the method: (§2)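 H37Ra was tested by microdilution in 96-well plates, at 30–0.001 μg/mL in one-third dilutions. Each plate carried a rifampicin and isoniazid dilution series as positive controls. Growth was scored by XTT reduction menadione assay (XRMA) and cross-checked by a final absorbance reading at 600 nm.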

[4] = test system: Mycobacterium tuberculosis; test: Antitubercular activity against active Mycobacterium tuberculosis H37Ra ATCC 25177 after 8 days by XTT reduction menadione assay; format: functional; settings: H37Ra ATCC 25177, 192 h; summary of the method: as §2
[5] = (§3) Cytotoxicity against human PANC1 cells assessed as growth inhibition after 90 hrs by MTT assay; format: cell-based, PANC-1; settings: PANC-1 cells
[6] = test system: PANC-1; test: as §3; format: cell-based; settings: panc-1, 90 h
[7] = test system: Mycobacterium tuberculosis; test: Antitubercular activity against active Mycobacterium tuberculosis H37Ra ATCC 25177 infected in human THP1 cells after 8 days by nitrate reductase assay; format: functional; settings: H37Ra ATCC 25177, 192 h
[8] = (§4) Cytotoxicity against human THP1 cells assessed as growth inhibition after 72 hrs by MTT assay; format: cell-based, THP-1; settings: THP-1 cells
[9] = test system: THP-1; test: as §4; format: cell-based; settings: thp-1, 72 h
[10] = test system: Mycobacterium tuberculosis; test: Antitubercular activity against dormant Mycobacterium tuberculosis H37Ra ATCC 25177 at 3 to 30 ug/ml after 12 days by XTT reduction menadione assay; format: functional; set-up: scale not given: the % may be the effect or the level left
[11] = test system: Mycobacterium tuberculosis; test: Antitubercular activity against dormant Mycobacterium tuberculosis H37Ra ATCC 25177 infected in human THP1 cells after 12 days by nitrate reductase assay; format: functional; settings: H37Ra ATCC 25177, 288 h
[12] = Selectivity index, ratio of GI50 for human THP1 cells to MIC90 for dormant Mycobacterium bovis BCG ATCC 35734; format: toxicity; settings: THP-1 cells, read-out: Selectivity Index
[13] = Selectivity index, ratio of GI50 for human HeLa cells to MIC90 for dormant Mycobacterium bovis BCG ATCC 35734; format: toxicity; settings: read-out: Selectivity Index
[14] = Selectivity index, ratio of GI50 for human PANC1 cells to MIC90 for active Mycobacterium bovis BCG ATCC 35734; format: toxicity; settings: PANC-1 cells, read-out: Selectivity Index
[15] = Selectivity index, ratio of GI50 for human HeLa cells to MIC90 for active Mycobacterium bovis BCG ATCC 35734; format: toxicity; settings: read-out: Selectivity Index
[16] = Selectivity index, ratio of GI50 for human THP1 cells to MIC90 for active Mycobacterium bovis BCG ATCC 35734; format: toxicity; settings: THP-1 cells, read-out: Selectivity Index
[17] = Selectivity index, ratio of GI50 for human PANC1 cells to MIC90 for dormant Mycobacterium bovis BCG ATCC 35734; format: toxicity; settings: PANC-1 cells, read-out: Selectivity Index
[18] = Selectivity index, ratio of GI50 for human THP1 cells to MIC90 for active Mycobacterium tuberculosis H37Ra ATCC 25177; format: toxicity; settings: THP-1 cells, read-out: Selectivity Index
[19] = Selectivity index, ratio of GI50 for human THP1 cells to MIC90 for dormant Mycobacterium tuberculosis H37Ra ATCC 25177; format: toxicity; settings: THP-1 cells, read-out: Selectivity Index
[20] = Antioxidant activity assessed as DPPH radical scavenging activity after 30 mins by spectrophotometric method; format: functional

Structure (SMILES)	GI50 at 72 h [1] [µg/mL]	GI90 [2] [µg/mL]	MIC90 [3] [µg/mL]	MIC90 [4] [µg/mL]	GI50 at 90 h [5] [µg/mL]	GI90 [6] [µg/mL]	MIC90 [7] [µg/mL]	GI50 at 72 h [8] [µg/mL]	GI90 [9] [µg/mL]	Activity [10] [%]	MIC90 [11] [µg/mL]	selectivity ratio [12]	selectivity ratio [13]	selectivity ratio [14]	selectivity ratio [15]	selectivity ratio [16]	selectivity ratio [17]	selectivity ratio [18]	selectivity ratio [19]	EC50 [20] [µg/mL]
O=C(CC(=O)c1cc(Cl)ccc1O)c1cc2ccccc2s1	4.42 (≈ 13.4 µM)	8.24 (≈ 24.9 µM)	2.79 (≈ 8.43 µM)	3.29 (≈ 9.95 µM)	8.44 (≈ 25.5 µM)	26.03 (≈ 78.7 µM)	2.83 (≈ 8.56 µM)	7.48 (≈ 22.6 µM)	> 30	>92	0.91 (≈ 2.75 µM)	–	–	–	–	–	–	–	–	–
Cc1ccc2oc(-c3cc4ccccc4s3)cc(=O)c2c1	15.6 (≈ 53.2 µM)	27.8 (≈ 95.1 µM)	30 (≈ 103 µM)	28.9 (≈ 98.7 µM)	12.9 (≈ 44 µM)	29.75 (≈ 102 µM)	8.39 (≈ 28.7 µM)	> 100	> 100	–	2.76 (≈ 9.44 µM)	> 22	> 20	> 20	> 20	> 22	> 20	–	–	–
O=C(CC(=O)c1cc(Br)ccc1O)c1cc2ccccc2s1	6.75 (≈ 18 µM)	20.28 (≈ 54 µM)	2.63 (≈ 7.01 µM)	2.87 (≈ 7.65 µM)	18.3 (≈ 48.8 µM)	> 30	4.94 (≈ 13.2 µM)	> 100	> 100	>92	3.91 (≈ 10.4 µM)	–	–	> 10	–	–	> 10	–	–	–
Cc1ccc(O)c(C(=O)CC(=O)c2cc3ccccc3s2)c1	7.12 (≈ 22.9 µM)	> 30	–	–	15.8 (≈ 51 µM)	> 30	–	> 100	> 100	–	–	–	–	–	–	–	> 10	–	–	–
Cc1cc(O)c(C(=O)CC(=O)c2cc3ccccc3s2)cc1Cl	> 100	> 100	–	–	20.4 (≈ 59 µM)	> 30	–	> 100	> 100	–	–	> 22	–	–	–	> 22	–	–	–	–
Cc1cc2oc(-c3cc4ccccc4s3)cc(=O)c2cc1Cl	21.2 (≈ 64.9 µM)	> 30	24.3 (≈ 74.5 µM)	25.4 (≈ 77.6 µM)	> 100	> 100	7.67 (≈ 23.5 µM)	> 100	> 100	–	2.18 (≈ 6.67 µM)	> 30	> 35	–	> 35	> 30	–	> 30	> 30	–
O=C(CC(=O)c1cc(Cl)cc(Cl)c1O)c1cc2ccccc2s1	> 100	> 100	–	–	26.2 (≈ 71.8 µM)	> 30	–	> 100	> 100	–	–	–	–	–	–	–	> 10	–	–	–
O=C(CC(=O)c1ccccc1O)c1cc2ccccc2s1	7.86 (≈ 26.5 µM)	> 30	2.05 (≈ 6.92 µM)	25.2 (≈ 84.9 µM)	7.77 (≈ 26.2 µM)	> 30	2.96 (≈ 9.99 µM)	> 100	> 100	>92	1.82 (≈ 6.14 µM)	–	–	–	–	–	–	–	–	–
Cc1ccc(C(=O)CC(=O)c2cc3ccccc3s2)c(O)c1	23.1 (≈ 74.5 µM)	> 30	4.41 (≈ 14.2 µM)	5.45 (≈ 17.6 µM)	9.24 (≈ 29.8 µM)	> 30	25.8 (≈ 83.3 µM)	> 100	> 100	>92	2.61 (≈ 8.41 µM)	–	> 13	–	> 13	–	–	–	–	20 (≈ 64.4 µM)
NNC(=O)c1ccncc1 [ISONIAZID]	–	–	0.075 (≈ 0.547 µM)	0.074 (≈ 0.54 µM)	–	–	0.05 (≈ 0.365 µM)	–	–	–	0.075 (≈ 0.547 µM)	–	–	–	–	–	–	–	–	–
CC(=O)O[C@H]1C(=O)[C@@]2(C)[C@H]([C@H](OC(=O)c3ccccc3)[C@]3(O)C[C@H](OC(=O)[C@H](O)[C@@H](NC(=O)c4ccccc4)c4ccccc4)C(C)=C1C3(C)C)[C@]1(OC(C)=O)CO[C@@H]1C[C@@H]2O [PACLITAXEL]	0.004 (≈ 0.00468 µM)	0.075 (≈ 0.0878 µM)	–	–	0.127 (≈ 0.149 µM)	5.715 (≈ 6.69 µM)	–	0.133 (≈ 0.156 µM)	5.81 (≈ 6.8 µM)	–	–	–	–	–	–	–	–	–	–	–
CO[C@H]1/C=C/O[C@@]2(C)Oc3c(C)c(O)c4c(O)c(c(/C=N/N5CCN(C)CC5)c(O)c4c3C2=O)NC(=O)/C(C)=C\C=C\[C@H](C)[C@H](O)[C@@H](C)[C@@H](O)[C@@H](C)[C@H](OC(C)=O)[C@@H]1C [RIFAMPIN]	–	–	0.043 (≈ 0.0523 µM)	0.048 (≈ 0.0583 µM)	–	–	0.5 (≈ 0.608 µM)	–	–	–	0.8 (≈ 0.972 µM)	–	–	–	–	–	–	–	–	–

Reference: ChEMBL document CHEMBL4431374, “Synthesis and Antitubercular Activity of New Benzo[b]thiophenes” (ACS Med Chem Lett, 2016)
